MBD2 DNA inh = MBD2-methylated oligo binding inhibition. TR-FRET, MBD2 binding to methylated oligonucleotide. inhibition, % at 4.4 µM. hit rate 0.31% among 370,000. AID 686964; in the data active means inhibition above about 13%
Rin1 Abl inh = human Rin1-Abl interaction inhibition; inhibition, % at 7.35 µM; P00519+Q13671; hit rate 0.4% among 360,000; AID 588664; TR-FRET Rin1/Abl binding, biochemical; in the data active means inhibition above about 5%, passing the limit was not always enough
Arrestin-AP2 inh = inhibitors of human beta-arrestin and AP2 interaction | hit rate 0.31% among 340,000 | FITC-arrestin peptide / GST-AP2 beads, flow cytometry; AP2 beta2 appendage carries R879A mutation | inhibition, % at 10 µM | AID 504490;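 active means inhibition above a set limit, near 3 SD of compounds lacking own fluorescence, cut at about 54% in these data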;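 further: plate controls were DMSO wells for no effect and 5 µM unlabelled arrestin peptide for full effect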
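Assay system: GST-AP2 R879A bound to glutathione beads, E. coli-expressed; Medium: PBS with 0.05% Tween 20 and 0.1% BSA; Also added: fluorescein-tagged arrestin peptide at 50 nM final; Timing: 12 min plus 1 h, RT; Measured by: flow cytometry, FL1 (488/535 nm); Evaluation: percent drop in bead-associated FITC signal.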
ABHD5-PLIN5 inh = inhibitors of human ABHD5-perilipin-5 interaction. Q00G26+Q8WTS1. Split G. princeps luciferase complementation, luminescence, 4 h. inhibition, % at 4 µM. hit rate 0.78% among 360,000. AID 602281;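 active means inhibition above the mean inhibition across every tested compound plus 3 SD, cut at about 22% in these data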;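 further: 0% = DMSO only wells and the 100% control is not disclosed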
Beta2AR agonist = human beta-2 adrenergic receptor agonism by FAP | Am2.2-beta2AR cells, FAP receptor internalization, flow cytometry | response, % (test concentration not listed) | P07550 | hit rate 0.43% among 340,000;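 active means response above a set limit, near 3 SD of response in nonfluorescent compounds, cut at about 42% in these data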
UHRF1 MBD2 ctr = blocks human UHRF1 binding to methylated DNA; UHRF1 binding to methylated oligo, TR-FRET; inhibition, % at 4.4 µM; hit rate 0.75% among 370,000; in the data active means inhibition above about 21%;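 further: UHRF1 SRA domain binding a hemimethylated CpG hairpin DNA probe; 0% = median of test compound wells and 100% = reference inhibitor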
Rin1-Abl confirm = Rin1-Abl interaction inhibition confirmation. shares compounds with Rin1 Abl inh. TR-FRET Rin1-Abl binding, purified proteins. inhibition, % at 7.35 µM. hit rate 49% among 1,300
GFP quench = quenches GFP fluorescence, counter-screen for Rin1-Abl inhibitors; inhibitors/quenchers counterscreen; shares compounds with Rin1 Abl inh; inhibition, % at 6.75 µM; hit rate 8.5% among 1,300;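 further: ABL1-eGFP fusion protein alone without its partner RIN1-SBP; 0% = protein with vehicle and 100% = wells lacking protein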
GFP quench DR = counter-screen for Rin1-Abl inhibitors: GFP quenchers, dose response | IC50, µM | shares compounds with Rin1 Abl inh | AID 602182 | GFP fluorescence interference/quenching counterscreen | 230 tested, under 10 active; call rule not given here;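 further: ABL1-eGFP fusion protein alone without its RIN1 binding partner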
* = called active by the depositor; . = no result shown. Hits are enriched below; roughly 2.5% of the tested compounds scored in any of these assays. Unless noted, no stated cut-off is given here; in the data, active means inhibition above about 6.5%; inactive means the rest.

SMILES	MBD2 DNA inh	Rin1 Abl inh	Arrestin-AP2 inh	ABHD5-PLIN5 inh	Beta2AR agonist	UHRF1 MBD2 ctr	Rin1-Abl confirm	GFP quench	others
O=C(Nc1cccc(Cl)c1)O[C@@H]1CC[C@@]23CCCN2C(=O)CCC[C@H]3C1	-2	.	.	.	.	0	.	.
CCSc1nnc(NC(=O)CSc2nc3c(c(=O)n2C)SC(C)C3)s1 (stereo not drawn)	4	9.5*	7	7	-12	3	-3	1
COCCn1c(SCC(=O)Nc2ccc3c(c2)OCCO3)nc2ccccc2c1=O	9	7.0*	.	9	.	5	-1	-1
COc1ccc(OCC(Cn2cnc3ccccc32)OC(C)=O)cc1 (stereo not drawn)	4	-1	-9	-3	-7	-4	.	.
CCOc1ccc(C(=O)NCC(=O)Nc2ccc3c(c2)OCO3)cc1OCC	0	3	0	4	14	-3	.	.
CCCCCCC/C=C(\C)[C@@H](O)[C@@H](C)C(=O)N1CCC[C@@H]1C(=O)O	6	.	.	.	.	18	.	.
O=C(NN=c1c(=O)c2ccccc2c1=O)c1ccccc1	-8	23*	-7	-15	-6	-2	29*	0	GFP quench DR=>68
Nc1cccnc1Sc1ccc(Cl)cc1	-3	-5	29	0	0	0	.	.
COc1ccc(-n2c(NC(=O)c3ccco3)c(C#N)c3nc4ccccc4nc32)cc1	3	19*	17	11	2	11	6	3
COc1ccccc1CNC(=O)COc1ccc(S(=O)(=O)N2CCOCC2)cc1C	-5	0	10	-2	-6	-1	.	.
O=C(Nc1ccc(F)cc1)OCc1cn(Cc2cc(F)ccc2F)nn1	-3	.	.	.	.	3	.	.
CN=c1scc(-c2ccccc2F)n1/N=C/c1ccc[nH]1	0	6	11	8	2	12	.	.
CC1(C(=O)Nc2ccc3c(c2)OCO3)Cc2c(-c3cccc(C(N)=O)c3)ccnc2O1 (stereo not drawn)	2	8.8*	.	10	.	-1	7.8*	-2
CC(=O)Nc1cccc(-c2ccnc3c2CC(C)(C(=O)NCc2ccc(N(C)C)cc2)O3)c1 (stereo not drawn)	5	6.7*	.	0	.	1	6	-2
Cc1ccc(OCc2nnc(SCC(=O)c3ccc(-c4ccccc4)cc3)n2Cc2ccco2)cc1	1	.	.	.	.	-1	.	.
Cc1cc2c(N)cccc2nn1	9	12*	27	-12	13	45*	-7	1
CC(C)Oc1ccc(S(=O)(=O)N2CCCCCC2)c2ccccc12	-1	.	.	.	.	-4	.	.
COc1ccc(CNCC#Cc2cccnc2)c(OC)c1	-5	.	.	.	.	-2	.	.
Cc1ccc(/C=C2\SC(=S)N(CC3CCCO3)C2=O)o1 (stereo not drawn)	-2	-3	2	-3	8	0	.	.
COc1ccc(C(=O)OCCCN(C)C2CN(Cc3cn(Cc4ccccc4Cl)nn3)S(=O)(=O)C2)cc1OC (stereo not drawn)	3	.	.	.	.	7	.	.
CCCCSc1nnc2[nH]c(=O)cc(N)n12	-6	3	-9	7	6	0	.	.
O=C(OC12CCCN(C1)/C(=C/c1ccccc1)C2)C1CCCC1 (stereo not drawn)	5	.	.	.	.	1	.	.
COc1ccc(NS(=O)(=O)c2cc(N)ccc2N2CCOCC2)cc1	-1	8.3*	27	-1	3	-1	0	-1
COc1ccc(C(C[N+](=O)[O-])c2c(C)[nH]n(-c3ccccc3)c2=O)cc1 (stereo not drawn)	13	11*	-18	11	13	16	6.6*	-2
CC(=O)N1CCN(c2ccc(NC(=O)c3cc4ccccc4o3)cc2)CC1	-2	1	1	4	-1	1	.	.
SMILES	MBD2 DNA inh	Rin1 Abl inh	Arrestin-AP2 inh	ABHD5-PLIN5 inh	Beta2AR agonist	UHRF1 MBD2 ctr	Rin1-Abl confirm	GFP quench	others
CC(=O)Nc1cccc(C(=O)/C=C/c2ccc(N(C)C)cc2)c1	-2	-12	-22	13	3	-11	.	.
Nc1[nH]c2ccccc2c1C(=O)NC1CC1	3	.	.	.	.	-2	.	.
O=C(CCS(=O)(=O)c1ccc(Br)cc1)N1CCN(c2ccccc2Cl)CC1	-1	9.0*	17	3	-3	-1	-1	0
CNc1nc(OC)nc(N(C#N)CN2C(=O)c3ccccc3S2(=O)=O)n1	-3	19*	42	19	12	4	1	0
CCOC(=O)c1ccc(NC(=O)COc2ccccc2CNCCc2ccccc2)cc1	0	19*	-20	11	8	0	24*	1	GFP quench DR=>68
CC1=NN(c2ccc(Cl)c(C(=O)O)c2)C(=O)C1	2	7.2*	3	-15	1	7	0	0
Cn1c(=O)c2c(nc(NCc3ccco3)n2C)n(C)c1=O	8	-2	4	-6	8	3	.	.
CC(C)C1Cc2c(sc(NC(=S)NC(=O)c3ccccc3)c2C#N)CO1 (stereo not drawn)	-2	-2	12	-6	2	-4	.	.
COc1cccc(Cn2nnc(C(=O)NCc3ccc4c(c3)OCO4)c2N)c1	6	9.1*	4	-1	-3	1	7.3*	-1
CN(C)CCCN(C(=O)c1cc(-c2cccs2)nc2ccccc12)c1nc2c(F)cccc2s1	4	-3	-8	17	6	-1	.	.
CC(=O)c1ccc(NC(=O)C2(S(=O)(=O)c3ccccc3)CC2)cc1	-2	10*	34	-8	2	-1	-2	-1
COc1ccc(CC(=O)Oc2ccc(C)cc2Br)cc1OC	2	41*	19	4	3	1	51*	-2	GFP quench DR=>68
CC(C)(C)[C@H]1C=C(C(=O)N2CCN(Cc3ccccc3)CC2)O[C@@H](OCCCCO)C1	1	16*	-3	-1	-7	-4	4	0
O=C(OC12CCCN(C1)/C(=C/c1ccc(Cl)cc1)C2)c1ccc(Cl)cc1 (stereo not drawn)	1	.	.	.	.	1	.	.
